High-throughput results: PubChem BioAssay, The Scripps Research Institute Molecular Screening Center
MsrA inhibitor = inhibitors of bovine MsrA; 0.75% of 360,000 active; inhibition, % at 15.5 µM; purified bovine MsrA, absorbance read-out; in the data active = inhibition above about 4.5%
ARFGAP1 inhibitor = inhibitors of rat ARFGAP1; Arfgap1-stimulated ARF1 GTP hydrolysis, GDP FP detection; AID 651572; Q62848; 0.26% of 360,000 active; inhibition, % at 16.5 µM;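 active = inhibition above a per-plate limit, mean inhibition of low control wells plus 3 SD, cut at about 25% in these data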
Target sequence (Q62848 1-136 limits assumed): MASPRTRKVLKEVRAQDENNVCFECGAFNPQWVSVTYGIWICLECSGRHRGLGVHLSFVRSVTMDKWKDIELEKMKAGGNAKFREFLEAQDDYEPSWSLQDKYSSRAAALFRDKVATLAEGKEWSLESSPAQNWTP
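Material: rat Arfgap1 GAP domain (His6, aa 1-136), purified enzyme. Also added: human ARF1(Δ1-17)-GTP substrate. Compound dosing: 16.5 µM single point, 1.26% DMSO. Timing: enzyme reaction 120 min at 25 °C after 20 min preincubation. Signal: GDP detection by fluorescence polarization. Read-out basis: percent inhibition of GAP-stimulated GDP formation, scaled between DMSO and no-Arfgap1 medians.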
ASAP1 inh = inhibitors of human ASAP1 ArfGAP activity. inhibition, % at 16.5 µM. Q9ULH1. ASAP1-stimulated ARF1 GTP hydrolysis, GDP FP detection. 0.19% of 360,000 active. AID 624377; in the data active = inhibition above about 25%
Target sequence (Q9ULH1 325-724 limits assumed): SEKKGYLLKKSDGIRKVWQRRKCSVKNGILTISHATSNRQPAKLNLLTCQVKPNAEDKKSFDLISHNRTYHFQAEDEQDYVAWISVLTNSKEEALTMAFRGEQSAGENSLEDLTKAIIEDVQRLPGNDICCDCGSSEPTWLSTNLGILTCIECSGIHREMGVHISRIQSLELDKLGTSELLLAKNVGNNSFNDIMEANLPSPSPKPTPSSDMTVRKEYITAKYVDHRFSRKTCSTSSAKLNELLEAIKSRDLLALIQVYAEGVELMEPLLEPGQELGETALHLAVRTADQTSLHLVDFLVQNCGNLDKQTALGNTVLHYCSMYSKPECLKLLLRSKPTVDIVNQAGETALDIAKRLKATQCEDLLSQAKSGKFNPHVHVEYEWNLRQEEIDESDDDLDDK
bovine MsrA act = bovine methionine sulfoxide reductase A activation; purified bovine MsrA, absorbance read-out; activation, % at 10.6 µM; 0.3% of 360,000 active; AID 602163; in the data active = activation above about 7.5%
MsrA activ conf = confirmation of bovine methionine sulfoxide reductase A activators | shares compounds with bovine MsrA act | purified bovine MsrA, absorbance read-out | activation, % at 10.6 µM | 12% of 1,000 active | AID 602270; in the data active = activation above about 4%;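 also: enzyme coupled to thioredoxin and thioredoxin reductase with NADPH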
Each line names hits and unclear results; the compound was inactive in the other large screens (follow-up assays come after a bar, where shown). Hits are enriched below; roughly 1.4% of the tested compounds scored in any of these assays.

O=C(COC(=O)c1ccc([N+](=O)[O-])s1)Nc1ccc(F)cc1	bovine MsrA act 20 | MsrA activ conf 9.1
C#CCNC(=O)C1=C[C@@H](c2ccc3c(c2)OCO3)C[C@@H](OCc2ccc(CO)cc2)O1	bovine MsrA act 8.5 | MsrA activ conf inactive
Cc1ccccc1S(=O)(=O)NC(=O)C1(C)CCN1C(=O)C1(c2ccccc2)CC1 (configuration not stated)	none
COc1cccc(NC(=O)COC(=O)C2CC3CCCC(C2)C3=O)c1 (configuration not stated)	none
CC(C)(C)c1cc(C(=O)N/N=C/c2ccc(-c3ccccc3[N+](=O)[O-])o2)n[nH]1	none
COc1cc(OC)c(CN2CCCCCCC2)cc1Br	bovine MsrA act 12 | MsrA activ conf inactive
O=C(COC(=O)c1ccc([N+](=O)[O-])s1)NC(c1ccccc1)c1ccccc1	bovine MsrA act 17 | MsrA activ conf 6.0
COc1ccccc1NC(=O)c1ccccc1Nc1ccccc1	bovine MsrA act 10 | MsrA activ conf inactive
Cc1onc(C(=O)N2C(C)CCCC2C)c1[N+](=O)[O-] (configuration not stated)	bovine MsrA act 8.8 | MsrA activ conf inactive
CC1(Cc2ccc(OC(F)(F)F)cc2)C(=O)Nc2ccc(S(=O)(=O)NC3CCCCC3)cc21 (configuration not stated)	bovine MsrA act 20 | MsrA activ conf inactive
CS(=O)(=O)c1ccc2nc(NC(=O)c3ccc(Cl)cc3)sc2c1	none
O=C(COC(=O)CCCNC(=O)c1ccc(Cl)cc1)NC1CC1	bovine MsrA act 7.9 | MsrA activ conf inactive
O=C(CCCN=C1NS(=O)(=O)c2ccccc21)OCc1ccccc1	bovine MsrA act 8.8 | MsrA activ conf inactive
COc1ccc(CCC(C)NC(=O)Cc2ccc(OC)c(OC)c2)c(OC)c1 (configuration not stated)	none
COc1ccc(Cc2nnc(NC(=O)Nc3ccccc3F)s2)cc1OC	bovine MsrA act 11 | MsrA activ conf inactive
CC(C)N(C(=O)CSc1ncnc2sc(-c3ccccc3)cc12)C(C)C	bovine MsrA act 9.1 | MsrA activ conf inactive
O=C(COC(=O)c1ccc([N+](=O)[O-])s1)NCc1ccccc1	bovine MsrA act 8.4 | MsrA activ conf inactive
Nc1cc(N)cc(C(=O)c2ccccc2)c1	none
CCOC(=O)N1CCN(C(=O)C[C@@H]2C[C@@]3(C(=O)OC)CCCCC=C3N(CCc3ccc(OC)c(OC)c3)C2=O)CC1	none (no result: bovine MsrA act)
O=C(COC(=O)COc1ccc2ccccc2c1)NCC(F)(F)F	none
CS(=O)(=O)N1CCCC(C(=O)Nc2ccccc2)C1 (configuration not stated)	none
CCOC(=O)c1sc2nc(C)nc(N3CCN(S(=O)(=O)c4ccccc4)CC3)c2c1C	none
CC(=O)Nc1nnc(Cc2ccccc2)s1	bovine MsrA act 8.6 | MsrA activ conf inactive
Cc1ccc(-n2[nH]c(C)c(C=Nc3ccc4[nH]c(=O)[nH]c4c3)c2=O)cc1	bovine MsrA act 7.8 | MsrA activ conf inactive
CC(C)c1ccc(/C=N/NC(=O)c2ccccc2Cl)cc1	bovine MsrA act 13 | MsrA activ conf inactive
O=C1CN(C(=O)c2ccc(Br)o2)C(c2ccccc2)c2cc(F)ccc2N1 (configuration not stated)	bovine MsrA act 12 | MsrA activ conf inactive
O=C(NC(=S)N(Cc1ccccc1)c1ccccn1)C1CC1	none
O=[N+]([O-])c1ccc(Sc2ncccn2)c([N+](=O)[O-])c1	none
CCOC(=O)c1cnc(Nc2nc3ccccc3o2)nc1CSc1nnc(C)s1	bovine MsrA act 15 | MsrA activ conf inactive
O=C1c2ccccc2-c2cccnc21	none
COc1cc(C2c3cc4c(cc3OC(Nc3ccc(C(=O)O)cc3)C2C)OCO4)cc(OC)c1OC (configuration not stated)	none
O=C(NCC(=O)N1CCN(S(=O)(=O)c2ccccc2F)CC1)c1ccc(Br)o1	none
CN(C)c1ccc(C=c2c3cc(O)ccc3n3c2cc(-c2ccccc2)[n+]3C)cc1	bovine MsrA act 17 | MsrA activ conf 8.1
O=C(O)CCCC[n+]1ccccc1	none (no result: bovine MsrA act)
COc1ccc(C(=O)NC(=S)Nc2ccc(N3CCCC3)cc2)cc1	none
O=C(COC(=O)c1ccc([N+](=O)[O-])s1)Nc1cccc(S(=O)(=O)NC2=NCCCCC2)c1	bovine MsrA act 9.8 | MsrA activ conf 4.4
COC(=O)CCCNC(=O)c1ccc2oc(CCCc3ccccc3)nc2c1	bovine MsrA act 11 | MsrA activ conf inactive
O=S1(=O)CC(N2CCCCC2)CN1C1CCCCC1 (configuration not stated)	none
CC12CCC(=O)N1C(C(=O)NCCN1C(=O)S/C(=C\c3ccc(F)cc3)C1=O)CS2 (configuration not stated)	none
CCCC1(c2ccccc2)NC(=O)N(CCN2C(=O)c3ccccc3C2=O)C1=O (configuration not stated)	none (no result: MsrA inhibitor, ARFGAP1 inhibitor, ASAP1 inh)
CCCc1cc(=O)oc2c(CN3CCN(C)CC3)c(O)c(Cl)cc12	bovine MsrA act 13 | MsrA activ conf inactive
COc1ccc(/C=C/C(=O)NCCc2ccc(S(N)(=O)=O)cc2)cc1	bovine MsrA act 13 | MsrA activ conf inactive
CN(C)c1nc(NC(C)(C)C)nc(SCC(=O)Nc2ccccc2)n1	bovine MsrA act 7.7 | MsrA activ conf inactive
CC(=O)Nc1cc2c(cc1[N+](=O)[O-])-c1ccc(F)cc1C2	none
Cc1ccc(C(=O)NCCNc2ccc([N+](=O)[O-])cc2C(F)(F)F)cc1	none
O=C(COC(=O)c1ccc([N+](=O)[O-])s1)Nc1ccccc1	bovine MsrA act 23 | MsrA activ conf 11
COc1cc([N+](=O)[O-])ccc1NC(=O)CCCOc1cc(C)ccc1C	none
CCCc1nc2ccc(Cl)cn2c1Cc1ccsc1	none
O=C1NC[C@H](CC2CCCCC2)N(CCC23CC4CC(CC(C4)C2)C3)C1=O	none
Cc1ccc(NC(=O)CCC(=O)NNC(=O)NC23CC4CC(CC(C4)C2)C3)cc1C	bovine MsrA act 9.0 | MsrA activ conf inactive
COCCn1c(SCC(=O)Nc2cc(C)on2)nc2c(c1=O)SC(C)C2 (configuration not stated)	none
Cc1noc(C)c1C(=O)OCC(=O)/C=C1/N(C)c2ccccc2C1(C)C	none
CCOC(=O)C1=C(C)NC(C)=C(C(=O)OCC)C1C(=O)OCC(=O)NCc1ccccc1OC	none
C#CCN1C=C(C(=O)OCC)C(C)N(Cc2ccccc2I)S1(=O)=O (configuration not stated)	bovine MsrA act 12 | MsrA activ conf inactive
COc1cc(C(=O)N/C(=C\c2cn(C)c3ccccc23)C(=O)N2CCN(C)CC2)cc(OC)c1OC	none
O=C(NCSc1ccnc(SCNC(=O)c2ccccc2)n1)c1ccccc1	bovine MsrA act 11 | MsrA activ conf inactive
Cc1c(Cl)cnc(NC(=O)COC(=O)c2ccc([N+](=O)[O-])s2)c1Cl	none
CC(OC(=O)CNC(=O)C12CC3CC(CC(C3)C1)C2)C(=O)Nc1ccc(S(N)(=O)=O)cc1 (configuration not stated)	bovine MsrA act 9.1 | MsrA activ conf inactive
C[n+]1c(-c2ccccc2)cc2c(=Cc3ccccc3)c3ccccc3n21	MsrA inhibitor 12, bovine MsrA act 19 | MsrA activ conf 9.6
